Assay results from ChEMBL document CHEMBL3992534, “Design, Synthesis, and Biological Evaluation of Novel, Non-Brain-Penetrant, Hybrid Cannabinoid CB1R Inverse Agonist/Inducible Nitric Oxide Synthase (iNOS) Inhibitors for the Treatment of Liver Fibrosis” (J Med Chem, 2017).
Activity calls are given as the source filed them. No cut-off for these calls is given here.

Experiments:
[1] = molecular target: Cannabinoid receptor 2 (Mus musculus, UniProt P47936); experiment: Displacement of [3H]CP55940 from mouse CB2R expressed in CHOK1 cell membranes
How it was run: (§1)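 Displacement binding isotherms with [3H]-CP55940 as labeled ligand on plasma membranes from CHO-K1 cells expressing CB1R or CB2R. Ki was calculated by the Cheng-Prusoff equation. Values are mean ± SEM of 3 independent experiments, each run in triplicate.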

[2] = molecular target: T1, Cannabinoid receptor 1 (Mus musculus, UniProt P47746); experiment: Inverse agonist at mouse brain CB1R expressed in CHOK1 cell membranes assessed as inhibition of CP55940-stimulated [35S]GTP-gammaS binding measured after 60 mins by scintillation spectrometry
[3] = test system: Mus musculus; experiment: Antifibrotic activity in BDL-induced CB1R deficient C57Bl6/J mouse liver damage model assessed as reduction in collagen deposition in liver at 3 mg/kg administered once daily via oral gavage by picrosirius red staining based histological analysis; assay type: functional, organism-based
[4] = test system: Mus musculus; experiment: Antifibrotic activity in CCl4-induced C57Bl6/J mouse liver fibrosis model assessed as reduction in iNOS level at 3 mg/kg administered via oral gavage for 4 weeks by immunostaining based method; assay type: functional, organism-based
[5] = test system: Mus musculus; experiment: Antifibrotic activity in BDL-induced wild-type C57Bl6/J mouse liver damage model assessed as reduction in collagen deposition in liver at 30 mg/kg administered once daily via oral gavage by picrosirius staining based histological analysis; assay type: functional, organism-based
[6] = test system: Mus musculus; experiment: In vivo antagonist activity at CB1R in C57Bl6/J mouse assessed as induction of anxiogenic behavior at 10 mg/kg administered once daily via oral gavage for 28 days by elevated plus maze test; assay type: functional, organism-based
[7] = test system: Mus musculus; experiment: Antifibrotic activity in BDL-induced wild-type C57Bl6/J mouse liver damage model assessed as reduction in liver fibrosis at 3 mg/kg administered once daily via oral gavage starting on day 6 post-BDL induction by picrosirius red staining based histological analysis; assay type: functional, organism-based
[8] = test system: Mus musculus; experiment: Antifibrotic activity in CCl4-induced C57Bl6/J mouse liver fibrosis model assessed as reduction in liver fibrosis at 3 mg/kg administered via oral gavage for 4 weeks by picrosirius red staining based histological analysis; assay type: functional, organism-based
[9] = molecular target: T1, Cannabinoid receptor 1; experiment: Displacement of [3H]CP55940 from mouse brain CB1R expressed in CHOK1 cell membranes; how it was run: as §1
[10] = test system: Mus musculus; experiment: Antifibrotic activity in CCl4-induced C57Bl6/J mouse liver fibrosis model assessed as reduction in liver fibrosis at 10 mg/kg administered via oral gavage for 4 weeks by picrosirius red staining based histological analysis; assay type: functional, organism-based
[11] = test system: Mus musculus; experiment: Antifibrotic activity in CCl4-induced C57Bl6/J mouse liver fibrosis model assessed as reduction in iNOS level at 10 mg/kg administered via oral gavage for 4 weeks by immunostaining based method; assay type: functional, organism-based
[12] = molecular target: T2, Nitric oxide synthase, inducible (Mus musculus) (UniProt P29477); experiment: Inhibition of iNOS in mouse RAW264.7 cells assessed as interferon gamma-induced NO production measured after 1 hr by fluorimetric assay; assay type: cell-based
T2 sequence (whole entry): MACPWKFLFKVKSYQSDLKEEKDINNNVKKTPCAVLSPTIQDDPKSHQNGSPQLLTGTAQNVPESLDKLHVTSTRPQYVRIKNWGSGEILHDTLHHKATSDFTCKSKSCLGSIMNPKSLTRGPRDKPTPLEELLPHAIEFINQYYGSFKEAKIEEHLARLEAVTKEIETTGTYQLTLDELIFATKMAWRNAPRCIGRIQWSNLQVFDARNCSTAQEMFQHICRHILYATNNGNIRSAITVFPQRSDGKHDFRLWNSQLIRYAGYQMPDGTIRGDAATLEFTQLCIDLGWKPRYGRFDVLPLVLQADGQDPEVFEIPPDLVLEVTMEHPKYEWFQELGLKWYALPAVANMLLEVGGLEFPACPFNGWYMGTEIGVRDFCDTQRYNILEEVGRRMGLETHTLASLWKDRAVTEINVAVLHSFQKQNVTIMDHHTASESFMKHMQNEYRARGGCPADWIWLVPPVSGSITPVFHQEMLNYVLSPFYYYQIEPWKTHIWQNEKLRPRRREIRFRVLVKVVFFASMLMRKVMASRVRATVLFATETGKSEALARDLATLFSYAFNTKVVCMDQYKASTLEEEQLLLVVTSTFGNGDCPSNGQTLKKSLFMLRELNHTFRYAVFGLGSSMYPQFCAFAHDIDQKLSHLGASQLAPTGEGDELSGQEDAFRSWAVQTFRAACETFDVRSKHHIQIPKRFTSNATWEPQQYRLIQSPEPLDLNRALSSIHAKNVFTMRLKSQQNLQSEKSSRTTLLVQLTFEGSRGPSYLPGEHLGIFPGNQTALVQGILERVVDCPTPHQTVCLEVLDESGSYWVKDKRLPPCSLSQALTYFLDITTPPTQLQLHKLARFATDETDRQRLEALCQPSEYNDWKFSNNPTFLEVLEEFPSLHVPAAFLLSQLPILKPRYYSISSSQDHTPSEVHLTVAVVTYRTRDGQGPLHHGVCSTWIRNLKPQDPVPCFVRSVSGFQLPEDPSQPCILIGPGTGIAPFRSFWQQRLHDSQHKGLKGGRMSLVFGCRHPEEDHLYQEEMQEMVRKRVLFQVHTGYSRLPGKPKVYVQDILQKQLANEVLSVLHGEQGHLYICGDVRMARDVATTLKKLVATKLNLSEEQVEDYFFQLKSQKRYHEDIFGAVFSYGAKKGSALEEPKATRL

[13] = molecular target: T2, Nitric oxide synthase, inducible (Mus musculus); experiment: Inhibition of iNOS in mouse RAW264.7 cells assessed as LPS-induced NO production measured after 1 hr by fluorimetric assay; assay type: cell-based

T1 sequence (P47746 whole entry): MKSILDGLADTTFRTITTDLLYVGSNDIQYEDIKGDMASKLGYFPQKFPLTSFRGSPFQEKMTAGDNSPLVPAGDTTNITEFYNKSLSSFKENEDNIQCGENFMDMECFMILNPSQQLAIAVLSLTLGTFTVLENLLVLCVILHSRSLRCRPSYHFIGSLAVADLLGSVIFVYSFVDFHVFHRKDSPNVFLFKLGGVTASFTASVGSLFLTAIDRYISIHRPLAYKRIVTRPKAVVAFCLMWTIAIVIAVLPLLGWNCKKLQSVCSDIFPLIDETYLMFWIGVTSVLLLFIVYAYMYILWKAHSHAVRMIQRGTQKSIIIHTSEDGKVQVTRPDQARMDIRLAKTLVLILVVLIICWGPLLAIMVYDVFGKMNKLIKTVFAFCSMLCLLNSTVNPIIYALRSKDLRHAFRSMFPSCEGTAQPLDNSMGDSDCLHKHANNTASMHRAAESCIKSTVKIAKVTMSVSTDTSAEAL
Cannabinoid receptor 2, sequence (P47936 whole entry): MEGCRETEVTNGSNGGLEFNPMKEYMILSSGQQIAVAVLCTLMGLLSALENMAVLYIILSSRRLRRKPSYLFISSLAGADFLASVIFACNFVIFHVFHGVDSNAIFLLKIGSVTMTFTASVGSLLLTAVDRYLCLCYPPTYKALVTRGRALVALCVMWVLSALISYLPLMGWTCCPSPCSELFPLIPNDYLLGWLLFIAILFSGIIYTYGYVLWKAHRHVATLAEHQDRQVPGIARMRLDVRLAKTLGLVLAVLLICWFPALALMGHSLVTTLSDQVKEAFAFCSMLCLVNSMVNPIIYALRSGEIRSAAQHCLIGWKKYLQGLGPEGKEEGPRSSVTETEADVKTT

Structure (SMILES)	Ki [1] [µM]	IC50 [2] [µM]	also measured
N/C(=N/C(=N\S(=O)(=O)c1ccc(Cl)cc1)N1CC(c2ccccc2)C(c2ccc(Cl)cc2)=N1)c1ccc(Br)cc1 (stereo not given)	> 1		
Cc1c(C(=O)NN2CCCCC2)nn(-c2ccc(Cl)cc2Cl)c1-c1ccc(Cl)cc1			Activity [3]: inactive; Activity [4]: inactive; Activity [5]: Active; Activity [6]: Active; Activity [7]: inactive; Activity [8]: Active
C/C(N)=N\C(=N/S(=O)(=O)c1ccc(OC(F)(F)F)cc1)N1CC(c2ccccc2)C(c2ccc(Cl)cc2)=N1 (stereo not given)	> 1	0.076	
N/C(=N/C(=N\S(=O)(=O)c1ccc(Cl)cc1)N1CC(c2ccccc2)C(c2ccc(Cl)cc2)=N1)c1ccncc1 (stereo not given)	> 1	0.603	
N/C(=N/C(=N\S(=O)(=O)c1ccc(Cl)cc1)N1CC(c2ccccc2)C(c2ccc(Cl)cc2)=N1)SCCc1ccccc1 (stereo not given)	> 1	0.441	
CCS/C(N)=N\C(=N/S(=O)(=O)c1ccc(Cl)cc1)N1CC(c2ccccc2)C(c2ccc(Cl)cc2)=N1 (stereo not given)	> 1	0.534	
C/C(N)=N\C(=N/S(=O)(=O)c1ccc(C(C)C)cc1)N1CC(c2ccccc2)C(c2ccc(Cl)cc2)=N1 (stereo not given)	> 1	0.09	Ki [9]: 0.01 µM
N/C(=N/C(=N\S(=O)(=O)c1ccc(Cl)cc1)N1CC(c2ccccc2)C(c2ccc(Cl)cc2)=N1)c1ccc(F)cc1F (stereo not given)	0.106	0.022	
N/C(=N/C(=N\S(=O)(=O)c1ccc(Cl)cc1)N1CC(c2ccccc2)C(c2ccc(Cl)cc2)=N1)SCCCc1ccccc1 (stereo not given)	> 1	2.64	
C/C(N)=N\C(=N/S(=O)(=O)c1ccc(Cl)cc1)N1C[C@@H](c2ccccc2)C(c2ccc(Cl)cc2)=N1			Activity [10]: Active; Activity [11]: Active; inhibition [12]: Active; inhibition [13]: Active
C/C(N)=N\C(=N/S(=O)(=O)c1ccc(Cl)cc1)N1CC(c2ccccc2)C(c2ccc(Cl)cc2)=N1 (stereo not given)	> 1		
CNC(=NS(=O)(=O)c1ccc(Cl)cc1)N1CC(c2ccccc2)C(c2ccc(Cl)cc2)=N1 (stereo not drawn) [RAC-IBIPINABANT]		0.076	Ki [9]: 0.0081 µM
C/C(N)=N\C(=N/S(=O)(=O)c1ccc(C)cc1)N1CC(c2ccccc2)C(c2ccc(Cl)cc2)=N1 (stereo not given)	> 1	0.113	
C/C(N)=N\C(=N/S(=O)(=O)c1ccc(Br)cc1)N1CC(c2ccccc2)C(c2ccc(Cl)cc2)=N1 (stereo not given)	> 1	0.019	
C/C(N)=N\C(=N/S(=O)(=O)c1ccc(I)cc1)N1CC(c2ccccc2)C(c2ccc(Cl)cc2)=N1 (stereo not given)	> 1	0.065	
N/C(=N/C(=N\S(=O)(=O)c1ccc(Cl)cc1)N1CC(c2ccccc2)C(c2ccc(Cl)cc2)=N1)c1ccc(Cl)cc1 (stereo not given)	0.158	0.018	Ki [9]: 0.01 µM
N/C(=N/C(=N\S(=O)(=O)c1ccc(Cl)cc1)N1CC(c2ccccc2)C(c2ccc(Cl)cc2)=N1)c1ccc(F)cc1 (stereo not given)	0.173	0.116	
CS/C(N)=N\C(=N/S(=O)(=O)c1ccc(Cl)cc1)N1CC(c2ccccc2)C(c2ccc(Cl)cc2)=N1 (stereo not given)	> 1		

Now from value to compound, other results behind:

Ki [1] [µM]	IC50 [2] [µM]	Structure (SMILES)	also measured
> 1	0.395	CC(C)S/C(N)=N\C(=N/S(=O)(=O)c1ccc(Cl)cc1)N1CC(c2ccccc2)C(c2ccc(Cl)cc2)=N1 (stereo not given)	
1	0.117	N/C(=N/C(=N\S(=O)(=O)c1ccc(Cl)cc1)N1CC(c2ccccc2)C(c2ccc(Cl)cc2)=N1)c1ccccc1 (stereo not given)	
> 1	2.67	CS/C(N)=N\C(=N/S(=O)(=O)c1ccc2ccccc2c1)N1CC(c2ccccc2)C(c2ccc(Cl)cc2)=N1 (stereo not given)	Ki [9]: 0.029 µM
0.107	0.072	N/C(=N/C(=N\S(=O)(=O)c1ccc(Cl)cc1)N1CC(c2ccccc2)C(c2ccc(Cl)cc2)=N1)c1ccccc1F (stereo not given)	
> 1	0.04	C/C(N)=N\C(=N/S(=O)(=O)c1ccc(C(F)(F)F)cc1)N1CC(c2ccccc2)C(c2ccc(Cl)cc2)=N1 (stereo not given)	Ki [9]: 0.0057 µM
> 1	0.686	C/C(N)=N\C(=N/S(=O)(=O)c1ccc(F)cc1)N1CC(c2ccccc2)C(c2ccc(Cl)cc2)=N1 (stereo not given)	
> 1	0.118	C/C(N)=N\C(=N/S(=O)(=O)c1ccc2ccccc2c1)N1CC(c2ccccc2)C(c2ccc(Cl)cc2)=N1 (stereo not given)	
> 1	0.226	N/C(=N/C(=N\S(=O)(=O)c1ccc(Cl)cc1)N1CC(c2ccccc2)C(c2ccc(Cl)cc2)=N1)C12CC3CC(CC(C3)C1)C2 (stereo not given)	
> 1	0.033	N/C(=N/C(=N\S(=O)(=O)c1ccc(Cl)cc1)N1CC(c2ccccc2)C(c2ccc(Cl)cc2)=N1)c1ccccn1 (stereo not given)	Ki [9]: 0.026 µM
> 1	0.241	N/C(=N/C(=N\S(=O)(=O)c1ccc(Cl)cc1)N1CC(c2ccccc2)C(c2ccc(Cl)cc2)=N1)C1CC1 (stereo not given)	
> 1	0.03	C/C(N)=N\C(=N/S(=O)(=O)c1ccc(C(C)(C)C)cc1)N1CC(c2ccccc2)C(c2ccc(Cl)cc2)=N1 (stereo not given)	
> 1	0.07	COc1ccc(S(=O)(=O)/N=C(\N=C(/C)N)N2CC(c3ccccc3)C(c3ccc(Cl)cc3)=N2)cc1 (stereo not given)	
> 1	0.213	N/C(=N/C(=N\S(=O)(=O)c1ccc(Cl)cc1)N1CC(c2ccccc2)C(c2ccc(Cl)cc2)=N1)SCc1ccccc1 (stereo not given)	
> 1	2.04	C/C(N)=N\C(=N/S(=O)(=O)c1ccccc1)N1CC(c2ccccc2)C(c2ccc(Cl)cc2)=N1 (stereo not given)	
> 1	0.182	CC(C)(C)/C(N)=N\C(=N/S(=O)(=O)c1ccc(Cl)cc1)N1CC(c2ccccc2)C(c2ccc(Cl)cc2)=N1 (stereo not given)	
> 1	0.097	CS/C(N)=N\C(=N/S(=O)(=O)c1ccc(C(F)(F)F)cc1)N1CC(c2ccccc2)C(c2ccc(Cl)cc2)=N1 (stereo not given)	Ki [9]: 0.063 µM
> 1	0.125	N/C(COc1ccccc1)=N/C(=N\S(=O)(=O)c1ccc(Cl)cc1)N1CC(c2ccccc2)C(c2ccc(Cl)cc2)=N1 (stereo not given)	
0.25	0.292	N/C(=N/C(=N\S(=O)(=O)c1ccc(Cl)cc1)N1CC(c2ccccc2)C(c2ccc(Cl)cc2)=N1)c1cccc(Br)c1 (stereo not given)	
> 1	> 1	CC(C)/C(N)=N\C(=N/S(=O)(=O)c1ccc(Cl)cc1)N1CC(c2ccccc2)C(c2ccc(Cl)cc2)=N1 (stereo not given)	
0.161	0.033	COc1cccc(/C(N)=N\C(=N/S(=O)(=O)c2ccc(Cl)cc2)N2CC(c3ccccc3)C(c3ccc(Cl)cc3)=N2)c1 (stereo not given)	
> 1	0.101	N/C(=N/C(=N\S(=O)(=O)c1ccc(Cl)cc1)N1CC(c2ccccc2)C(c2ccc(Cl)cc2)=N1)c1cccs1 (stereo not given)	
> 1	0.065	CS/C(N)=N\C(=N/S(=O)(=O)c1ccc(I)cc1)N1CC(c2ccccc2)C(c2ccc(Cl)cc2)=N1 (stereo not given)	Ki [9]: 0.01 µM
